For experiment [1], the target named is Histone-lysine N-methyltransferase SETD7 (Homo sapiens) (UniProt Q8WTS6). The experiment is described as follows: Inhibition of human SETD7 using biotin-tagged Histone H3 and 3H-SAM as substrate at 10 uM incubated for 1 hrs by TopCount scintillation proximity assay relative to control. In a few lines:
(§1)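 Selectivity panel against human SAM-dependent methyltransferases, radiometric format. Single test concentration of 10 μM, triplicate, read as percent inhibition.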
On the technique in general: In a scintillation proximity assay essentially only radioactivity close to the scintillant gives light.

Experiment [2] has as its target Histone-lysine N-methyltransferase ASH1L (Homo sapiens) (UniProt Q9NR48). Put plainly: Inhibition of human ASH1L using chicken nucleosome and 3H-SAM as substrate at 10 uM incubated for 1 hrs by TopCount scintillation proximity assay relative to control. In a few lines: (§2)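 Human methyltransferase panel, radiometric assays. Each compound tested at a single 10 μM concentration in triplicate. Enzymes inhibited by more than 50% were taken on to concentration–response.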

Experiment [3] deals with Protein arginine N-methyltransferase 7 (Homo sapiens) (UniProt Q9NVM4). Put plainly: Inhibition of human PRMT7 using biotin-tagged Histone H2B and 3H-SAM as substrate at 10 uM incubated for 1 hrs by TopCount scintillation proximity assay relative to control. Put shortly:
as §2

For experiment [4], the target named is Histone-lysine N-methyltransferase 2A (Homo sapiens, UniProt Q03164). The experiment is described as follows: Inhibition of human MLL1 using biotin-tagged Histone H3 and 3H-SAM as substrate at 10 uM incubated for 1 hrs by TopCount scintillation proximity assay relative to control. In a few lines:
as §2

The species entered for another experiment is Homo sapiens. The experiment is described as follows: Inhibition of MDH (unknown origin) using oxaloacetic acid as substrate preincubated with compound for 5 mins followed by substrate addition and measured after 1.5 min in the presence of NADH by absorbance based plate reader analysis. The settings on record: time 6.5 min. Put shortly: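 MDH assay at room temperature in 50 mM KPi, pH 7.0, with 1% v/v DMSO final. Compound preincubated 5 min with 2 nM enzyme. Reaction started with 200 μM NADH plus 200 μM oxaloacetic acid, and absorbance followed at 340 nm for 1 min 30 s. Initial rate divided by the DMSO control rate. Single top concentration in triplicate; eight-point half-log curves in triplicate where inhibition exceeded 40%.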

Experiment [5] deals with Histone-lysine N-methyltransferase EHMT1 (Homo sapiens) (UniProt Q9H9B1). The experiment is described as follows: Inhibition of human GLP using biotin-tagged Histone H3 and 3H-SAM as substrate at 10 uM incubated for 1 hrs by TopCount scintillation proximity assay relative to control. In a few lines: as §2
Chain of Histone-lysine N-methyltransferase EHMT1 (Homo sapiens) (Q9H9B1 whole entry): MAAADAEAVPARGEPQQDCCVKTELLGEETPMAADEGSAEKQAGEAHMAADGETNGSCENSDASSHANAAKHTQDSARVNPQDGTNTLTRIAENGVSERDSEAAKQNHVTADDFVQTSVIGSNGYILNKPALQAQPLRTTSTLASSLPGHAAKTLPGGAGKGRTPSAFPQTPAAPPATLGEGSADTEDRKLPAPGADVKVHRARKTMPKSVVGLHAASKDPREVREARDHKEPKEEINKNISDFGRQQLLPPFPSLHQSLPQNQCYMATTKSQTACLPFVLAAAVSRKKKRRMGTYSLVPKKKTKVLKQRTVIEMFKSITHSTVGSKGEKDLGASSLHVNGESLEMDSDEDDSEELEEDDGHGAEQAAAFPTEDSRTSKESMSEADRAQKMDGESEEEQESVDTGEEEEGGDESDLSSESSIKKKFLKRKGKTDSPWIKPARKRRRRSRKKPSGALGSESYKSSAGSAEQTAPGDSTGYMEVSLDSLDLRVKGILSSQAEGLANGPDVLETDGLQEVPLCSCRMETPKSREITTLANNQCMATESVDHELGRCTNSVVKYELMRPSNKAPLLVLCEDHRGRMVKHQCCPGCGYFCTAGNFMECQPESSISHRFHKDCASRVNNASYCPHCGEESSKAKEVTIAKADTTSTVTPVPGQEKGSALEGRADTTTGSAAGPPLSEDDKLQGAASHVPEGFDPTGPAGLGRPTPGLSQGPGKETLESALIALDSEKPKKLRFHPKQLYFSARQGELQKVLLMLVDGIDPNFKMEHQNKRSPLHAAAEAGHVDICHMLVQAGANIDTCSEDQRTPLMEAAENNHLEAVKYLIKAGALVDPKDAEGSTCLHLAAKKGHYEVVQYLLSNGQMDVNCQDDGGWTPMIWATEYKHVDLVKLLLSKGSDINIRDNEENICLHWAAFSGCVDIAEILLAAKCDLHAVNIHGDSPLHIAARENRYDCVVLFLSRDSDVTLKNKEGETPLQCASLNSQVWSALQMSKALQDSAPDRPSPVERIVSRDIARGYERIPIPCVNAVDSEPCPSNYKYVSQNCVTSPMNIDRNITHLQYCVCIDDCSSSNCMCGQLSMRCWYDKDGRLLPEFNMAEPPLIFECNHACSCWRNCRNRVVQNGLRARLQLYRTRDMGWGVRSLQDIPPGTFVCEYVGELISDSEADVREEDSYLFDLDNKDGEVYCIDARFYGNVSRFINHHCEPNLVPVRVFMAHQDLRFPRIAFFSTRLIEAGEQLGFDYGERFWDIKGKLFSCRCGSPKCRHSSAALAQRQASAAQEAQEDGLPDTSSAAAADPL
Experiment [6] deals with Histone-lysine N-methyltransferase SMYD3 (Homo sapiens) (UniProt Q9H7B4). The experiment is described as follows: Inhibition of human SMYD3 using biotin-tagged MAP3K2 and 3H-SAM as substrate at 10 uM incubated for 1 hrs by TopCount scintillation proximity assay relative to control. Put shortly:
as §1

In experiment [7] the target is Histone-lysine N-methyltransferase, H3 lysine-79 specific (Homo sapiens, UniProt Q8TEK3). The experiment is described as follows: Inhibition of human DOT1L using chicken nucleosome and 3H-SAM as substrate at 10 uM incubated for 1 hrs by TopCount scintillation proximity assay relative to control. In a few lines:
as §2

The target in experiment [8] is Histone-lysine N-methyltransferase KMT5B (Homo sapiens) (UniProt Q4FZB7). Put plainly: Inhibition of human SUV420H1 using Biotin-tagged H4K20me1 and 3H-SAM as substrate at 10 uM incubated for 1 hrs by TopCount scintillation proximity assay relative to control. In a few lines:
as §1

Experiment [9] has as its target Histone-lysine N-methyltransferase NSD3 (Homo sapiens) (UniProt Q9BZ95). The experiment is described as follows: Inhibition of human NSD3 using chicken nucleosome and 3H-SAM as substrate at 10 uM incubated for 1 hrs by TopCount scintillation proximity assay relative to control. Put shortly:
as §2

The target in experiment [10] is Histone-lysine N-methyltransferase EHMT2 (Homo sapiens) (UniProt Q96KQ7). Put plainly: Inhibition of human G9a using biotin-tagged Histone H3 and 3H-SAM as substrate at 10 uM incubated for 1 hrs by TopCount scintillation proximity assay relative to control. In a few lines: as §2
Chain of Histone-lysine N-methyltransferase EHMT2 (Homo sapiens) (Q96KQ7 whole entry): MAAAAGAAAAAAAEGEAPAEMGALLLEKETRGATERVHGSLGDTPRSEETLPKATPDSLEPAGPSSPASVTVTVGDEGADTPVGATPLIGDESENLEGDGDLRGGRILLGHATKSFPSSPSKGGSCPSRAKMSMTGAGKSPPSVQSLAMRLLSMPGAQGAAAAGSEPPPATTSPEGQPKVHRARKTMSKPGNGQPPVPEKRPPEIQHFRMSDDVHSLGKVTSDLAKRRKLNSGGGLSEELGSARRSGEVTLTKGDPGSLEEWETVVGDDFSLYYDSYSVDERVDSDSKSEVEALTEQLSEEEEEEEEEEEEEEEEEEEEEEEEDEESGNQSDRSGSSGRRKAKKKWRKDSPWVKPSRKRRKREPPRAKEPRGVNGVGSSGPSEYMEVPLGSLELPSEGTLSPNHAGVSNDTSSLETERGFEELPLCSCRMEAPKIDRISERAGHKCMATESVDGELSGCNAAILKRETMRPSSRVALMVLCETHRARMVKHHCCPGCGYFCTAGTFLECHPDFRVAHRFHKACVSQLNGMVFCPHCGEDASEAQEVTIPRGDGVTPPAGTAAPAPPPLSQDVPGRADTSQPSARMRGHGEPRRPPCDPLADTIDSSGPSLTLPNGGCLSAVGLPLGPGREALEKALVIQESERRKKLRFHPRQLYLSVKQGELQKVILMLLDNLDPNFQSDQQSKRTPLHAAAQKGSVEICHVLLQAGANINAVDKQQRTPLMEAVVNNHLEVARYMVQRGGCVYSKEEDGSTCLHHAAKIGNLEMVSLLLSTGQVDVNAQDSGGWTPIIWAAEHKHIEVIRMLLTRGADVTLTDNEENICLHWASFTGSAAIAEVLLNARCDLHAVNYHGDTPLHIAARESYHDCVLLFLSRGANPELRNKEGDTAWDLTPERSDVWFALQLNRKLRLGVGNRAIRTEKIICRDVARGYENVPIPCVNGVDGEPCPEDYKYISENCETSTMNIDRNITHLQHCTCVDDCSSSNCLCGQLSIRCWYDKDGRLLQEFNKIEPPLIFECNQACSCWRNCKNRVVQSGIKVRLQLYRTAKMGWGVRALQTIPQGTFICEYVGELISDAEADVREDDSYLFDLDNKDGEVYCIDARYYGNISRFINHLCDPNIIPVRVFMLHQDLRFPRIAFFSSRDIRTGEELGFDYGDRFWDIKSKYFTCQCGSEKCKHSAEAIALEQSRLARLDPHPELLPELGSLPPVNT
For experiment [11], the target named is N-lysine methyltransferase SMYD2 (Homo sapiens) (UniProt Q9NRG4). The experiment is described as follows: Inhibition of human SMYD2 using biotin-tagged p53 and 3H-SAM as substrate at 10 uM incubated for 1 hrs by TopCount scintillation proximity assay relative to control. Put shortly: as §1
Chain of N-lysine methyltransferase SMYD2 (Homo sapiens) (Q9NRG4 whole entry): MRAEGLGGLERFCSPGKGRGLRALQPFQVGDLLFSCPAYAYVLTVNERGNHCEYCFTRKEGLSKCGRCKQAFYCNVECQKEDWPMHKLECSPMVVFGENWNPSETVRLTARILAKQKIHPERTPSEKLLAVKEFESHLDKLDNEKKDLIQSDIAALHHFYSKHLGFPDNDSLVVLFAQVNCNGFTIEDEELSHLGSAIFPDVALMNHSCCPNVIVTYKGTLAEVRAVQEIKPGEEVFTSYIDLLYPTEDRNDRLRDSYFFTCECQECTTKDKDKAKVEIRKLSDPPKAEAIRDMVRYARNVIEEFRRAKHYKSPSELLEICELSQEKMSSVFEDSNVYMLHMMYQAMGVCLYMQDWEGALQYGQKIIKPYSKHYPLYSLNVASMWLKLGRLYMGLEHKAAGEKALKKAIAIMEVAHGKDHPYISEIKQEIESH
In experiment [12] the target is Protein arginine N-methyltransferase 6 (Homo sapiens) (UniProt Q96LA8). The experiment is described as follows: Inhibition of human PRMT6 using biotin-tagged Histone H4 and 3H-SAM as substrate at 10 uM incubated for 1 hrs by TopCount scintillation proximity assay relative to control. In a few lines: as §2
The target in experiment [13] is Protein arginine N-methyltransferase 3 (Homo sapiens, UniProt O60678). The experiment is described as follows: Inhibition of human PRMT3 using biotin-tagged Histone H4 and 3H-SAM as substrate at 10 uM incubated for 1 hrs by TopCount scintillation proximity assay relative to control. Put shortly:
as §2

In experiment [14] the target is Histone-lysine N-methyltransferase, H3 lysine-36 specific (Homo sapiens) (UniProt Q96L73). The experiment is described as follows: Inhibition of human NSD1 using chicken nucleosome and 3H-SAM as substrate at 10 uM incubated for 1 hrs by TopCount scintillation proximity assay relative to control. In a few lines:
as §2

Active and inactive are the calls of the source. No cut-off for these calls is given here.

Chain of Histone-lysine N-methyltransferase KMT5B (Homo sapiens) (Q4FZB7 whole entry, looked up): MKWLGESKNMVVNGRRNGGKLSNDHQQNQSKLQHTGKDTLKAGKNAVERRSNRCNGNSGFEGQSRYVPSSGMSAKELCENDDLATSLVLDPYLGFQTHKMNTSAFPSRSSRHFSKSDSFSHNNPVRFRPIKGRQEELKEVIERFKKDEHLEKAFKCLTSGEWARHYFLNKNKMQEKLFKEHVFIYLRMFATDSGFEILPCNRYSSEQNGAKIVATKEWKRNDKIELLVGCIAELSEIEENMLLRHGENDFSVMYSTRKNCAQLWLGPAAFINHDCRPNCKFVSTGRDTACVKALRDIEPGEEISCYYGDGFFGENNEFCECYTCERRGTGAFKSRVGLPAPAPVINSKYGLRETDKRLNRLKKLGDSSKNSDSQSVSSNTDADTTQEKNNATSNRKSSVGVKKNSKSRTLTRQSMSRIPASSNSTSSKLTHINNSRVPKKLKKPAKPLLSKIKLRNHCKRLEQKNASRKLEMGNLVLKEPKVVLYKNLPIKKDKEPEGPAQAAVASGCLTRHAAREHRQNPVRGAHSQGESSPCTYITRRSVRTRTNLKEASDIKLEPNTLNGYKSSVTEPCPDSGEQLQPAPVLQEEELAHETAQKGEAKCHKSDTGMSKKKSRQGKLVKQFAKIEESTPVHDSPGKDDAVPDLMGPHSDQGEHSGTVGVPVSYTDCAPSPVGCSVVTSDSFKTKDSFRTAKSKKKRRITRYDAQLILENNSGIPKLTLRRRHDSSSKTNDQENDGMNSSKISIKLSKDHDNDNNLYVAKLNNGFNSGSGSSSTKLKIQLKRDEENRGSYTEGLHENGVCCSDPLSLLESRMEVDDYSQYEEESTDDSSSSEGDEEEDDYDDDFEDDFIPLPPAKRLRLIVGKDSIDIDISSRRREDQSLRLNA
Chain of Protein arginine N-methyltransferase 7 (Homo sapiens) (Q9NVM4 whole entry): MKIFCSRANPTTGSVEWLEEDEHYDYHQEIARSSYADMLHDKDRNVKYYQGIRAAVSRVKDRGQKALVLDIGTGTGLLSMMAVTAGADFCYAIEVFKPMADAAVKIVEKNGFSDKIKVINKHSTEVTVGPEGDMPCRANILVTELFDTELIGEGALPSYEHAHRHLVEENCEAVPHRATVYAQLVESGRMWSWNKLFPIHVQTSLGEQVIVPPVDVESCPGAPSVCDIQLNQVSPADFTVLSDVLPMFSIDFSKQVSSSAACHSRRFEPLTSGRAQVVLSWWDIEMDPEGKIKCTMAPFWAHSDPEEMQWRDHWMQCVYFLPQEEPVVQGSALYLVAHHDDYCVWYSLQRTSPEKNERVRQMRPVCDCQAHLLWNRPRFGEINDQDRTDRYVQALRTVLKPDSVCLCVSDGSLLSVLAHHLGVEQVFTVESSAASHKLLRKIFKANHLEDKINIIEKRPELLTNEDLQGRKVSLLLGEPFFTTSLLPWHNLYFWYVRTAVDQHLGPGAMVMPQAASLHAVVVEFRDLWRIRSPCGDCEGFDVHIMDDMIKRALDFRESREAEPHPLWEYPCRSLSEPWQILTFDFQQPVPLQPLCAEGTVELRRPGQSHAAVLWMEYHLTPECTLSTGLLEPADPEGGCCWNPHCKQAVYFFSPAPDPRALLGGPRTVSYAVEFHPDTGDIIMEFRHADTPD
Chain of Histone-lysine N-methyltransferase SETD7 (Homo sapiens) (Q8WTS6 whole entry): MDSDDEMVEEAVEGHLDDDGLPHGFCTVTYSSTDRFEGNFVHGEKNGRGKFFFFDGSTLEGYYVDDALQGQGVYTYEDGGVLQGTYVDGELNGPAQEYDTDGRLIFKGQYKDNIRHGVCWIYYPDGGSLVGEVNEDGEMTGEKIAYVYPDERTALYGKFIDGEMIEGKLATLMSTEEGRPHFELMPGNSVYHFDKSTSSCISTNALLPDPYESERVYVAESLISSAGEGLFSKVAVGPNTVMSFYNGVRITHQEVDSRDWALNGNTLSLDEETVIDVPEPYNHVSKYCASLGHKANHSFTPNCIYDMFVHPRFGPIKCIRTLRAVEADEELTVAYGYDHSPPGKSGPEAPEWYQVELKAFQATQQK

One may read the inhibition as the change of the read-out against control, counted positive when it falls. For the molecule `Cc1c(C(=O)/C=C/c2ccc(O)c([N+](=O)[O-])c2)c(C#N)c2n1CCC2`, the inhibition in experiment [1], in experiment [2], in experiment [3], in experiment [4], in [5] and in [6] was less than 50% throughout. For the same molecule, the inhibition in [7], in experiment [8], in experiment [9], in experiment [10], in experiment [11] and in experiment [12] was less than 50% in each case. Also, the inhibition in [13] and in experiment [14] was less than 50% throughout. In the experiment listed under Homo sapiens, the inhibition result was “Active”.
